Laboratory results as given in ChEMBL document CHEMBL3046297, “Molecular design of antifungal agents” (J Agric Food Chem, 2002).
In brackets after ≈: the same amount, converted by molar mass. Activity calls are given as the source filed them. No cut-off for these calls is given here.

Tests used:
Saccharomyces cerevisiae [1] = test: Antifungal activity against Saccharomyces cerevisiae ATCC 7754 after 48 hr by broth macrodilution method; settings: ATCC 7754, 48 h
[2] = test system: Radical scavenging activity; test: Antioxidant activity assessed as DPPH free radical scavenging activity after 20 min; assay type: functional
How it was run: (§1)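 DPPH scavenging. The mix held 100 mM acetate buffer pH 5.5, ethanol, ethanolic DPPH and sample. It stood 20 min at room temperature, then absorbance was read at 517 nm. Results are % decrease versus a DPPH control. IC50 was interpolated from concentration-inhibition curves, as the mean of triplicates.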

Saccharomyces cerevisiae [3] = test: Drug uptake in Saccharomyces cerevisiae ATCC 7754 at 50 to 100 ug/ml after 5 seconds; assay type: ADME, organism-based; settings: in vivo, 5 s
How it was run: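 Adsorption to cells. Yeast grown overnight with shaking in YPD at 30 °C was washed twice in 50 mM MOPS pH 6.0. Compound was mixed with or without cells (10^8 cells/mL) in this buffer at 30 °C and vortexed 5 s. After 2 min centrifugation, supernatant absorbance was read at 272 nm.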

Saccharomyces cerevisiae [4] = test: microbe, parasite or virus in culture; assay type: functional; settings: ATCC 7754, 48 h
Saccharomyces cerevisiae [5] = test: microbe, parasite or virus in culture; assay type: functional; settings: ATCC 7754, 48 h; remark: listed apart in the source
Saccharomyces cerevisiae [6] = test: microbe, parasite or virus in culture; assay type: functional; settings: ATCC 7754, 48 h; remark: listed apart in the source
Saccharomyces cerevisiae [7] = test: microbe, parasite or virus in culture; assay type: functional; settings: ATCC 7754, 48 h; remark: listed apart in the source
[8] = test system: Radical scavenging activity; test: Antioxidant activity assessed as DPPH free radical scavenging activity up to 800 ug/ml after 20 min; assay type: functional
How it was run: as §1

Saccharomyces cerevisiae [9] = test: Antifungal activity against Saccharomyces cerevisiae ATCC 7754 at MFC to 4 times MFC treated 4 hr after incubation measured up to 30 hr; assay type: functional, organism-based
How it was run: (§2)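 Growth-stage kill test. Yeast at 10^5 cells/mL was inoculated into ME broth. Compound at MFC, 2× MFC or 4× MFC was added after 0, 4 or 24 h of incubation, and viable cells were then followed over time.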

Saccharomyces cerevisiae [10] = test: Antifungal activity against Saccharomyces cerevisiae ATCC 7754 at MFC to 4 times MFC treated 24 hr after incubation measured up to 30 hr; assay type: functional, organism-based
How it was run: as §2

Saccharomyces cerevisiae [11] = test: Antifungal activity against Saccharomyces cerevisiae ATCC 7754 at MFC after 2 hr; assay type: functional, organism-based
How it was run: (§3)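 Time-kill assay. A 5-h, 30 °C preculture was inoculated into ME broth containing compound, initial 5.8 × 10^5 CFU/mL, then grown at 30 °C without shaking. Samples were taken at selected times over 48 h, serially diluted in sterile saline and plated on YPD agar. Plates were incubated 24 h at 30 °C before counting viable CFU.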

Saccharomyces cerevisiae [12] = test: Antifungal activity against Saccharomyces cerevisiae ATCC 7754 at 3.13 to 12.5 ug/ml after 1 hr by time kill analysis; assay type: functional, organism-based
How it was run: as §3

Saccharomyces cerevisiae [13] = test: Antifungal activity against Saccharomyces cerevisiae ATCC 7754 at 12.5 to 50 ug/ml after 1 hr by time kill analysis; assay type: functional, organism-based
How it was run: as §3

Row | MIC (Saccharomyces cerevisiae [1]) [µg/mL] | SMILES | MFC (Saccharomyces cerevisiae [1]) [µg/mL] | also measured
1 | 1600 (≈ 11600 µM) | O=C(O)c1ccc(O)cc1 [PARABEN] | > 3200 | –
2 | > 1600 | CCCCCCCCCCCOC(=O)c1cc(O)c(O)c(O)c1 [UNDECYL GALLATE] | > 1600 | –
3 | > 400 | CCCCCCCCCOC(=O)c1cccc(O)c1 [NONYL 3-HYDROXYBENZOATE] | > 400 | Activity [2]: inactive
4 | 3200 (≈ 20800 µM) | O=C(O)c1ccc(O)c(O)c1 [PROTOCATECHUIC ACID] | > 3200 | –
5 | 3200 (≈ 15100 µM) | CCCOC(=O)c1cc(O)c(O)c(O)c1 [PROPYL GALLATE] | > 3200 | –
6 | > 400 | CCCCCCCCCOC(=O)c1ccccc1 [NONYL BENZOATE] | – | Activity [2]: inactive
7 | > 400 | CCCCCCCCCOC(=O)c1ccc(O)cc1 [NONYL 4-HYDROXYBENZOATE] | – | Activity [2]: inactive
8 | 25 (≈ 145 µM) | CCCCCCCCCCCO [UNDECANOL] | 25 (≈ 145 µM) | –
9 | 200 (≈ 1540 µM) | CCCCCCCCO [OCTANOL] | 800 (≈ 6140 µM) | –
10 | 6.25 (≈ 21.1 µM) | CCCCCCCCCOC(=O)c1cc(O)c(O)c(O)c1 [NONYL GALLATE] | 12.5 (≈ 42.2 µM) | MFC (Saccharomyces cerevisiae [4]): 25 µg/mL (≈ 84.4 µM); MIC (Saccharomyces cerevisiae [4]): 12.5 µg/mL (≈ 42.2 µM); MFC (Saccharomyces cerevisiae [5]): 50 µg/mL (≈ 169 µM); MIC (Saccharomyces cerevisiae [5]): 25 µg/mL (≈ 84.4 µM); Activity [2]: Active; Drug uptake (Saccharomyces cerevisiae [3]): Active; MFC (Saccharomyces cerevisiae [6]): 12.5 µg/mL (≈ 42.2 µM); MIC (Saccharomyces cerevisiae [6]): 6.25 µg/mL (≈ 21.1 µM); Activity (Saccharomyces cerevisiae [9]): Active; Activity (Saccharomyces cerevisiae [10]): Active; MFC (Saccharomyces cerevisiae [7]): 12.5 µg/mL (≈ 42.2 µM); MIC (Saccharomyces cerevisiae [7]): 6.25 µg/mL (≈ 21.1 µM); Activity (Saccharomyces cerevisiae [11]): Active; Activity (Saccharomyces cerevisiae [12]): Active
11 | > 1600 | CCCCCCCCCCCCCO [TRIDECAN-1-OL] | – | –

The remaining lines, values behind:

Row | SMILES | MIC (Saccharomyces cerevisiae [1]) [µg/mL] | MFC (Saccharomyces cerevisiae [1]) [µg/mL] | also measured
12 | O=C(OC1CCC2CCCCC2C1)c1cc(O)c(O)c(O)c1 (configuration not stated) [DECAHYDRO-2-NAPHTHYL GALLATE] | 50 (≈ 163 µM) | 50 (≈ 163 µM) | –
13 | CCCCCCCCCO [NONANOL] | 100 (≈ 693 µM) | 200 (≈ 1390 µM) | –
14 | CCCCCCCCCOC(=O)c1ccc(OC)c(O)c1 | > 400 | > 400 | Activity [2]: Active
15 | CCCCCCCCCCCCOC(=O)c1cc(O)c(O)c(O)c1 [DODECYL GALLATE] | > 1600 | > 1600 | Drug uptake (Saccharomyces cerevisiae [3]): Active
16 | O=C(O)c1ccccc1 [BENZOIC ACID] | 800 (≈ 6550 µM) | 1600 (≈ 13100 µM) | MIC (Saccharomyces cerevisiae [4]): > 1600 µg/mL; MIC (Saccharomyces cerevisiae [5]): > 1600 µg/mL; MFC (Saccharomyces cerevisiae [6]): 1600 µg/mL (≈ 13100 µM); MIC (Saccharomyces cerevisiae [6]): 800 µg/mL (≈ 6550 µM); MFC (Saccharomyces cerevisiae [7]): 1600 µg/mL (≈ 13100 µM); MIC (Saccharomyces cerevisiae [7]): 800 µg/mL (≈ 6550 µM)
17 | CCCCCCOC(=O)c1cc(O)cc(O)c1 [HEXYL 3,5-DIHYDROXYBENZOATE] | > 800 | – | Activity [8]: inactive
18 | O=C(O)c1cc(O)c(O)c(O)c1 [GALLIC ACID] | > 3200 | – | –
19 | CCCCCCCCCOC(=O)c1ccc(O)c(OC)c1 | > 400 | > 400 | Activity [2]: Active
20 | COC(=O)c1cc(O)c(O)c(O)c1 [GALLIC ACID METHYL ESTER] | > 3200 | – | –
21 | CCCCCCCCCCO [DECANOL] | 50 (≈ 316 µM) | 50 (≈ 316 µM) | –
22 | CCCCCCCCCOC(=O)c1ccc(O)c(O)c1 [NONYL 3,4-DIHYDROXYBENZOATE] | 6.25 (≈ 22.3 µM) | 12.5 (≈ 44.6 µM) | Activity [2]: Active
23 | CCCCCCOC(=O)c1ccc(O)cc1 [HEXYL 4-HYDROXYBENZOATE] | > 800 | – | Activity [8]: inactive
24 | CCCCCCCCCCOC(=O)c1cc(O)c(O)c(O)c1 [DECYL GALLATE] | 12.5 (≈ 40.3 µM) | 25 (≈ 80.5 µM) | –
25 | O=C(O)c1cc(O)cc(O)c1 [3,5-DIHYDROXYBENZOIC ACID] | 3200 (≈ 20800 µM) | > 3200 | –
26 | CCCCCCCO [1-HEPTANOL] | 800 (≈ 6880 µM) | > 1600 | –
27 | CCCCCCOC(=O)c1cc(O)c(O)c(O)c1 [HEXYL GALLATE] | 400 (≈ 1570 µM) | 400 (≈ 1570 µM) | –
28 | CCCCCCCOC(=O)c1cc(O)c(O)c(O)c1 [HEPTYL GALLATE] | 100 (≈ 373 µM) | 100 (≈ 373 µM) | –
29 | CCCCCCO [1-HEXANOL] | > 1600 | > 1600 | –
30 | CCCCCCCCCOC(=O)c1cc(O)cc(O)c1 [NONYL 3,5-DIHYDROXYBENZOATE] | > 400 | > 400 | Activity [2]: inactive
31 | C/C=C/C=C/C(=O)O [SORBIC ACID] | – | – | MIC (Saccharomyces cerevisiae [4]): > 1600 µg/mL; MIC (Saccharomyces cerevisiae [5]): > 1600 µg/mL; MFC (Saccharomyces cerevisiae [6]): 1600 µg/mL (≈ 14300 µM); MIC (Saccharomyces cerevisiae [6]): 400 µg/mL (≈ 3570 µM); MFC (Saccharomyces cerevisiae [7]): 3200 µg/mL (≈ 28500 µM); MIC (Saccharomyces cerevisiae [7]): 800 µg/mL (≈ 7130 µM)
32 | O=C(O)c1cccc(O)c1 [3-HYDROXYBENZOIC ACID] | 3200 (≈ 23200 µM) | > 3200 | –
33 | CCCCCCCCCCCCO [DODECANOL] | – | > 1600 | –
34 | CCCCCCOC(=O)c1ccc(O)c(O)c1 [HEXYL 3,4-DIHYDROXYBENZOATE] | 400 (≈ 1680 µM) | 400 (≈ 1680 µM) | –
35 | CC(C)=CCC/C(C)=C/COC(=O)c1cc(O)c(O)c(O)c1 [Geranyl gallate] | 50 (≈ 163 µM) | 50 (≈ 163 µM) | Activity (Saccharomyces cerevisiae [13]): Active
